Measurements as given in ChEMBL document CHEMBL1240482, “Synthesis and antiproliferative evaluation of certain indeno[1,2-c]quinoline derivatives. Part 2” (J Med Chem, 2010).
Activity calls are given as the source filed them. The calls are words filed in the database; no cut-off is given here.

How the values were obtained:
[1] = Oral bioavailability in CD1 mouse at 20 mg/ kg, po; assay type: ADME, organism-based; details: in vivo
Method in brief: (§1)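 Male CD-1 (Crl.) mice, 22-24 g, fasted 4 h before dosing; single oral gavage of 20 mg/kg as a suspension in 0.5% methylcellulose/water, 10 mL/kg. Cardiac-puncture plasma (K-EDTA) taken predose to 27 h, three mice per time point; LC-MS/MS quantification.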

HeLa [2] = assay: Selectivity index, ratio of IC50 for human Detroit 551 cells to IC50 for human HeLa cells; assay type: functional
[3] = Mean retention time in CD1 mouse at 20 mg/ kg, po; assay type: ADME, organism-based; set-up: dose 20 mg/ kg, route oral; details: in vivo; method in brief: as §1
[4] = AUC (0 to infinity) in CD1 mouse at 20 mg/ kg, po; assay type: ADME, organism-based; set-up: time infinity, dose 20 mg/ kg, route oral; details: plasma; method in brief: as §1
[5] = Cell cycle arrest in human BT-483 cells assessed as accumulation at sub-G1 phase at 3 uM after 24 hrs by flow cytometry; assay type: functional, cell-based
Method in brief: (§2)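 BT483 cells exposed to 0, 1, 3 or 10 μM for 24 h, then stained with propidium iodide and analysed for DNA content by flow cytometry. The subdiploid (sub-G1) peak, expressed as a percentage of the whole population, is scored as apoptotic.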

[6] = Tmax in CD1 mouse at 20 mg/ kg, po; assay type: ADME, organism-based; set-up: dose 20 mg/ kg, route oral; details: in vivo; method in brief: as §1
SAS [7] = assay: Selectivity index, ratio of IC50 for human Detroit 551 cells to IC50 for human SAS cells; assay type: functional
[8] = Half life in CD1 mouse at 20 mg/ kg, po; assay type: ADME, organism-based; set-up: dose 20 mg/ kg, route oral; details: in vivo; method in brief: as §1
[9] = Cmax in CD1 mouse at 20 mg/ kg, po; assay type: ADME, organism-based; set-up: dose 20 mg/ kg, route oral; details: in vivo; method in brief: as §1
SAS [10] = assay: Cytotoxicity against human SAS cells after 48 hrs by MTT assay; assay type: functional
Method in brief: (§3)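 Cells grown in DMEM with 10% FBS at 37 °C and 5% CO2, seeded at 5 × 10^3 per well and allowed 24 h before drug. Serial dilutions from DMSO stocks applied for 48 h. MTT (2 mg/mL in PBS) added for 2 h, formazan dissolved in DMSO, absorbance read at 570 nm. GI50 interpolated by linear regression from at least three points in the 20-80% range; three independent experiments.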

HeLa [11] = assay: Cytotoxicity against human HeLa cells after 48 hrs by MTT assay; assay type: functional; method in brief: as §3
BT-483 = assay: Antitumor activity against human BT-483 cells xenografted in BALB/c athymic mouse assessed as reduction in tumor size at 10 to 20 mg/kg, iv; assay type: functional, organism-based
Method in brief: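 Balb/C athymic nude mice, 6-8 weeks, about 20 g, given subcutaneous BT483 breast cancer cells. Once tumours averaged about 500 mm3, dosed iv at 10 or 20 mg/kg once daily for 14 days, in a cosolvent formulation diluted in 5% dextrose; vehicle controls; three animals per group. Caliper volume taken as width × length × height.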

DNA topoisomerase 1 = target: T1, DNA topoisomerase 1 (Homo sapiens, UniProt P11387); assay: Inhibition of human topoisomerase 1 assessed as decrease in pBR322 mobility on agarose gel by electrophoresis
T1 sequence (P11387 whole entry): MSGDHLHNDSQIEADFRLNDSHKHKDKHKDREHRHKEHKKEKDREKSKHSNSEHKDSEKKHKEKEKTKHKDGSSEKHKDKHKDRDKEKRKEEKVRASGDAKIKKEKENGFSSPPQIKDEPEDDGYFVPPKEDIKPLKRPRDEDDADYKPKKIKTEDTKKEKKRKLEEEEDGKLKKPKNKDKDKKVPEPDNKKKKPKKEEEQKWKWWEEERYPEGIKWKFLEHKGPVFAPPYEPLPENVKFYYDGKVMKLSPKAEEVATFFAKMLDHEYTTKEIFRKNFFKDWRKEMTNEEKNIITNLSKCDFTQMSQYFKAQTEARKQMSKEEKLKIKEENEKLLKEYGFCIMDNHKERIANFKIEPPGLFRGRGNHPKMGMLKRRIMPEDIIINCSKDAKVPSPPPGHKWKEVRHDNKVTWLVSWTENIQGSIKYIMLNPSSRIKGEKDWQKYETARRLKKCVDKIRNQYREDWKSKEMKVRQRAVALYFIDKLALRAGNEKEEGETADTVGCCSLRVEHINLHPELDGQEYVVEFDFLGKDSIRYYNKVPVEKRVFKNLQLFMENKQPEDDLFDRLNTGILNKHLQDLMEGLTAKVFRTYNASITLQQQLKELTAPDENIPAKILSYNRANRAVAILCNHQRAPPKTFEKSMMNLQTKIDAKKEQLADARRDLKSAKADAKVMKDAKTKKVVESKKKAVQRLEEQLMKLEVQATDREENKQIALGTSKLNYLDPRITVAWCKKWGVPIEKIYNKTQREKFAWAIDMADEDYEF
Method in brief: (§4)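 Enzyme preincubated with compound before DNA addition; reaction run 30 min at 37 °C and stopped with SDS. Products resolved on 1% agarose, stained with ethidium bromide, quantified by densitometry.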

Mus musculus [12] = assay: Toxicity to BALB/c mouse assessed as change in glutamic pyruvate transaminase at 20 mg/kg, iv; assay type: organism-based; set-up: dose 20 mg/kg, route intravenous; details: in vivo
Method in brief: (§5)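 BALB/c mice, 3 per group, randomized by body weight (stratified). Dosed iv via tail vein at 10, 20 or 40 mg/kg in PEG 400/ethanol/water (20/20/60), once every 3 days for 2 weeks; solvent controls. Weighed throughout. After a 24 h fast, heart blood was drawn under ether; GOT, GPT, BUN and creatinine were measured on an analyzer. Liver and kidney taken for H&E.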

Nucleic Acid = assay: Binding affinity to pBR322; assay type: nucleic-acid assay; details: Escherichia coli
Mus musculus [13] = assay: Toxicity to BALB/c mouse assessed as survival rate at 10 mg/kg, iv; assay type: organism-based; set-up: dose 10 mg/kg, route intravenous; details: in vivo
Method in brief: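 Balb/C athymic nude mice (6-8 weeks, ~20 g) bearing subcutaneous BT483 breast xenografts (0.5 × 10^6 cells). Treatment began at ~500 mm3 tumour volume: cosolvent formulation diluted in 5% dextrose, iv at 10 or 20 mg/kg once daily for 14 days; controls received vehicle. 3 animals per group. Survival was assessed by Kaplan-Meier analysis at study end, p < 0.05.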

[14] = Volume of distribution at steady state in CD1 mouse at 2 mg/ kg, iv; assay type: ADME, organism-based; set-up: dose 2 mg/ kg, route intravenous; details: in vivo, read-out: Vdss
Method in brief: (§6)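 Fasted male CD-1 (Crl.) mice, 22-24 g; single tail-vein bolus of 2.0 mg/kg in PEG400/ethanol/water (30/5/65), 10 mL/kg. Cardiac-puncture blood into K-EDTA at 0-27 h, three mice per time point; plasma analysed by LC-MS/MS after acetonitrile precipitation. Parameters calculated from mean plasma concentrations.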

[15] = Apparent volume of distribution in CD1 mouse at 2 mg/ kg, iv; assay type: ADME, organism-based; set-up: dose 2 mg/ kg, route intravenous; details: in vivo, read-out: Vz; method in brief: as §6
A549 = assay: Cytotoxicity against human A549 cells after 48 hrs by MTT assay; assay type: functional; details: A549, 48 h; method in brief: as §3
[16] = Inhibition of human topoisomerase 2 assessed as decrease in pBR322 mobility on agarose gel by electrophoresis; method in brief: as §4
Mus musculus [17] = assay: Toxicity to BALB/c mouse assessed as change in body weight at 20 mg/kg, iv; assay type: organism-based; set-up: dose 20 mg/kg, route intravenous; details: in vivo; method in brief: as §5
Mus musculus [18] = assay: Toxicity to BALB/c mouse assessed as change in glutamic oxalacetic transaminase at 20 mg/kg, iv; assay type: organism-based; set-up: dose 20 mg/kg, route intravenous; details: in vivo; method in brief: as §5
[19] = Cell cycle arrest in human BT-483 cells assessed as accumulation at sub-G1 phase at 1 uM after 24 hrs by flow cytometry; assay type: functional, cell-based; method in brief: as §2

SMILES: COc1ccc2c(c1)/C(=N\OCCN1CCCC1)c1c-2c(O)nc2ccccc12
- bioavailability [1]: 10.9%
- RatioGI50 (HeLa [2]): 54.09
- MRT [3]: 3.4 h
- AUC(0-inf) [4]: 187 ng·h/mL
- Activity [5]: 58%
- Tmax [6]: 1 h
- RatioGI50 (SAS [7]): 14.81
- half-life [8]: 2.2 h
- Cmax [9]: 63 ng/mL
- GI50 (SAS [10]): 840 nM
- GI50 (HeLa [11]; read-out: GI50): 230 nM
- GI50 (HeLa [11]; read-out: pGI50 (converted)): 229 nM
- Activity (BT-483): Active
- IC50 (DNA topoisomerase 1): 3760 nM
- Activity (Mus musculus [12]): Non-toxic
- Activity (Nucleic Acid): Active
- Activity (Mus musculus [13]): Non-toxic
- Vd [14]: 12.3 L/kg
- Vd [15]: 25.5 L/kg
- GI50 (A549): 890 nM
- IC50 [16]: 8260 nM
- Activity (Mus musculus [17]): Non-toxic
- Activity (Mus musculus [18]): Non-toxic
- Activity [19]: 43%
